Experimental data as given in article PMC11293336 (Cell Reports Medicine, 2024).

What was measured:
[1] = system: patients with recurrent high-grade gliomas; conditions: IV; cited from earlier work
[2] = system: refractory head and neck cancer; conditions: intratumoral, three weekly doses at 10–15 mg/cm; cited from earlier work
[3] = IV 1,700 mg/day (MTD), 5 days/month; cited from earlier work
[4] = system: advanced acute myeloid leukemia or myelodysplastic syndrome; conditions: intravenous; cited from earlier work
[5] = system: patients with recurrent high-grade glioma; experiment: Dose-limiting toxicities and adverse events of oral terameprocol, GATOR trial; format: in vivo, human
Method in brief: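 Patients ≥18 y with recurrent supratentorial grade III–IV glioma took oral capsules once daily, days 1–5 every 28 days, fasted; an amended cohort took 6,000 mg/day with a meal within 30 min. 3+3 escalation over 1,200–6,000 mg/day. DLT window was the first 4 weeks: ANC <500/μL, platelets <25,000/μL, febrile neutropenia, hematologic toxicity preventing >80% of dose, grade 3–4 seizure/intracranial hemorrhage, grade 3 QTcF. AEs CTCAE-graded.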

[6] = DLT, 2,400 mg/day EXP (expanded dose cohort), N=4
[7] = DLT, 6,000 mg/day with meal, N=4
[8] = related to terameprocol, all cycles, N = 19

COc1ccc(C[C@@H](C)[C@@H](C)Cc2ccc(OC)c(OC)c2)cc1OC [terameprocol, meso-tetra-O-methyl nordihydroguaiaretic acid]
myelosuppression [1]: nor did terameprocol cause significant myelosuppression
total necrosis of the injection site, patients [2]: 2/3
median AUC [3]: 31.3 μg∗h/mL
stable disease [4]: five
% of patients with DLT per dose level ([5]; 1,200 mg/day, N=3): 0%
% of patients with DLT per dose level ([5]; 2,400 mg/day EXP (expanded dose cohort), N=4): 0%
% of patients with DLT per dose level ([5]; 2,400 mg/day, N=3): 33%
% of patients with DLT per dose level ([5]; 3,600 mg/day, N=3): 0%
% of patients with DLT per dose level ([5]; 6,000 mg/day with meal, N=4): 0%
% of patients with DLT per dose level ([5]; 6,000 mg/day, N=3): 0%
tolerability of oral terameprocol ([5]; 1,200-6,000 mg/day, days 1–5 every 28 days): without major toxicities and generally well tolerated and safe and well tolerated
patients who experienced DLT ([5]; DL2fasted 2,400 mg/day cohort): 1/3
DLT ([5]; DL3fasted 3,600 mg/day, three patients): no DLTs
DLT ([5]; DL4fasted 6,000 mg/day, three patients): no DLTs
DLT ([5]; DL4fed 6,000 mg/day with food): No DLTs
<80% of expected terameprocol dose due to hematologic toxicity ([5]; DLT, 1,200 mg/day, N=3): 0
Febrile neutropenia ([5]; DLT, 1,200 mg/day, N=3): 0
Grade 3–4 non-hematologic toxicity ([5]; DLT, 1,200 mg/day, N=3): 0
Grade 3–4 seizure or intracranial hemorrhage ([5]; DLT, 1,200 mg/day, N=3): 0
Platelets <25,000/mm^3 ([5]; DLT, 1,200 mg/day, N=3): 0
<80% of expected terameprocol dose due to hematologic toxicity [5, 6]: 0
Febrile neutropenia [5, 6]: 0
Grade 3–4 non-hematologic toxicity [5, 6]: 0
Grade 3–4 seizure or intracranial hemorrhage [5, 6]: 0
Platelets <25,000/mm^3 [5, 6]: 0
<80% of expected terameprocol dose due to hematologic toxicity ([5]; DLT, 2,400 mg/day, N=3): 0
Febrile neutropenia ([5]; DLT, 2,400 mg/day, N=3): 0
Grade 3–4 non-hematologic toxicity ([5]; DLT, 2,400 mg/day, N=3): 1
Grade 3–4 seizure or intracranial hemorrhage ([5]; DLT, 2,400 mg/day, N=3): 0
Platelets <25,000/mm^3 ([5]; DLT, 2,400 mg/day, N=3): 0
<80% of expected terameprocol dose due to hematologic toxicity ([5]; DLT, 3,600 mg/day, N=3): 0
Febrile neutropenia ([5]; DLT, 3,600 mg/day, N=3): 0
Grade 3–4 non-hematologic toxicity ([5]; DLT, 3,600 mg/day, N=3): 0
Grade 3–4 seizure or intracranial hemorrhage ([5]; DLT, 3,600 mg/day, N=3): 0
Platelets <25,000/mm^3 ([5]; DLT, 3,600 mg/day, N=3): 0
<80% of expected terameprocol dose due to hematologic toxicity [5, 7]: 0
Febrile neutropenia [5, 7]: 0
Grade 3–4 non-hematologic toxicity [5, 7]: 0
Grade 3–4 seizure or intracranial hemorrhage [5, 7]: 0
Platelets <25,000/mm^3 [5, 7]: 0
<80% of expected terameprocol dose due to hematologic toxicity ([5]; DLT, 6,000 mg/day, N=3): 0
Febrile neutropenia ([5]; DLT, 6,000 mg/day, N=3): 0
Grade 3–4 non-hematologic toxicity ([5]; DLT, 6,000 mg/day, N=3): 0
Grade 3–4 seizure or intracranial hemorrhage ([5]; DLT, 6,000 mg/day, N=3): 0
Platelets <25,000/mm^3 ([5]; DLT, 6,000 mg/day, N=3): 0
patients off treatment due to toxicity ([5]; all dose levels): No patients
DLT ([5]; dose expansion at DL2fasted 2,400 mg/day, three additional patients): no additional DLTs
Alanine aminotransferase increased, Grade 1 [5, 8]: 2 (10.5%) No. of patients (%)
Alanine aminotransferase increased, Total [5, 8]: 2 (10.5%) No. of patients (%)
Anemia, Grade 1 [5, 8]: 4 (21.1%) No. of patients (%)
Anemia, Total [5, 8]: 4 (21.1%) No. of patients (%)
Anorexia, Grade 1 [5, 8]: 2 (10.5%) No. of patients (%)
Anorexia, Grade 2 [5, 8]: 1 (5.3%) No. of patients (%)
Anorexia, Total [5, 8]: 3 (15.8%) No. of patients (%)
Arthralgia, Grade 1 [5, 8]: 1 (5.3%) No. of patients (%)
Arthralgia, Total [5, 8]: 1 (5.3%) No. of patients (%)
Aspartate aminotransferase increased, Grade 1 [5, 8]: 1 (5.3%) No. of patients (%)
Aspartate aminotransferase increased, Total [5, 8]: 1 (5.3%) No. of patients (%)
Blood bilirubin increased, Grade 1 [5, 8]: 1 (5.3%) No. of patients (%)
Blood bilirubin increased, Total [5, 8]: 1 (5.3%) No. of patients (%)
Constipation, Grade 1 [5, 8]: 1 (5.3%) No. of patients (%)
Constipation, Total [5, 8]: 1 (5.3%) No. of patients (%)
Diarrhea, Grade 1 [5, 8]: 2 (10.5%) No. of patients (%)
Diarrhea, Total [5, 8]: 2 (10.5%) No. of patients (%)
Electrocardiogram QT corrected interval prolonged, Grade 3 [5, 8]: 1 (5.3%) No. of patients (%)
Electrocardiogram QT corrected interval prolonged, Total [5, 8]: 1 (5.3%) No. of patients (%)
Fatigue, Grade 1 [5, 8]: 2 (10.5%) No. of patients (%)
Fatigue, Grade 2 [5, 8]: 2 (10.5%) No. of patients (%)
Fatigue, Total [5, 8]: 4 (21.1%) No. of patients (%)
Fever, Grade 1 [5, 8]: 1 (5.3%) No. of patients (%)
Fever, Total [5, 8]: 1 (5.3%) No. of patients (%)
